# Measured values as given in ChEMBL document CHEMBL2150981, “Discovery and optimization of benzotriazine di-N-oxides targeting replicating and nonreplicating Mycobacterium tuberculosis” (J Med Chem, 2012).
# What was measured:
# [1] = Selectivity index, ratio of CC50 for Vero cells to MIC90 for Mycobacterium tuberculosis H37Rv isolate SRI; format: functional
# [2] = test system: Mycobacterium tuberculosis; assay: Antitubercular activity against Mycobacterium tuberculosis H37Rv isolate ITR after 7 days by luminescence spectrometry; format: functional; settings: 168 h
# Vero = assay: (§1) Cytotoxicity against african green monkey Vero cells after 72 hrs by CellTiterGlo assay; settings: chlorocebus sabaeus, vero, 72 h
# [3] = test system: Mycobacterium tuberculosis; assay: Antitubercular activity against p-amino-salicyclic acid-resistant Mycobacterium tuberculosis ATCC 35821 after 5 days by resazurin-based microplate assay; format: functional; settings: ATCC 35821, 120 h
# Procedure, shortened: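 Mid-log cultures grown in 7H9 with glycerol, Tween-80 and ADC. Compounds in DMSO were tested two-fold from […] against ~10^5 CFU/mL, 37°C for 5 d. Resazurin was then added for a further 2 d, and fluorescence read at ex 530/em 590 with visual confirmation. MIC was the lowest concentration inhibiting 90% of growth. Final DMSO 0.625%; two-fold variation taken as assay error.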
# [4] = test system: Mycobacterium tuberculosis; assay: Antitubercular activity against Mycobacterium tuberculosis H37Rv incubated for 10 days in anaerobic condition followed by 48 hrs incubation in aerobic condition by LORA assay; format: functional
# [5] = test system: Mycobacterium tuberculosis; assay: Antitubercular activity against Mycobacterium tuberculosis H37Rv isolate SRI after 5 days by resazurin-based microplate assay; format: functional; settings: 120 h
# L5178Y [6] = assay: Mutagenicity against mouse L5178Y cells at 50 ug/mL after 4 hrs by MOLY assay in presence of S9 fraction; format: toxicity, cell-based; settings: s9, 4 h
# Procedure, shortened: (§2)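 Mouse lymphoma tk+/- → tk-/- forward mutation assay, 4 h or 24 h exposure, with or without Aroclor 1254-induced rat-liver S9. Endpoints were suspension and relative total growth, relative cloning efficiency, mutation frequency, and small TFT-resistant colonies (<0.6 mm). A call was positive for significant mutation-frequency induction; induction only slightly above 40 × 10^-6 net over mean solvent control was considered biologically negative.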
# Salmonella typhimurium [7] = assay: Mutagenicity in Salmonella typhimurium TA100 assessed as increase in number of revertant colonies by Ames test in presence of S9 fraction; format: toxicity, organism-based; settings: salmonella enterica subsp. enterica serovar typhimurium
# Procedure, shortened: (§3)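 Plate-incorporation Ames test in Salmonella typhimurium TA98 and TA100, with and without an Aroclor 1254-induced rat-liver metabolic activation system containing 10% S9. Revertant colonies counted per plate, with means and standard deviations and background lawn condition recorded.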
# Salmonella typhimurium [8] = assay: Mutagenicity in Salmonella typhimurium TA98 assessed as increase in number of revertant colonies by Ames test in presence of S9 fraction; format: toxicity, organism-based; settings: salmonella enterica subsp. enterica serovar typhimurium; procedure, shortened: as §3
# L5178Y [9] = assay: Mutagenicity against mouse L5178Y cells at 10 ug/mL after 4 hrs by MOLY assay in presence of S9 fraction; format: toxicity, cell-based; settings: s9, 4 h; procedure, shortened: as §2
# L5178Y [10] = assay: Mutagenicity against mouse L5178Y cells at 50 ug/mL after 4 hrs by MOLY assay in absence of S9 fraction; format: toxicity, cell-based; procedure, shortened: as §2
# Salmonella typhimurium [11] = assay: Mutagenicity in Salmonella typhimurium TA100 assessed as increase in number of revertant colonies by Ames test in absence of S9 fraction; format: toxicity, organism-based; settings: salmonella enterica subsp. enterica serovar typhimurium; procedure, shortened: as §3
# L5178Y [12] = assay: Mutagenicity against mouse L5178Y cells at 25 ug/mL after 4 hrs by MOLY assay in absence of S9 fraction; format: toxicity, cell-based; procedure, shortened: as §2
# L5178Y [13] = assay: Mutagenicity against mouse L5178Y cells at 10 ug/mL after 4 hrs by MOLY assay in absence of S9 fraction; format: toxicity, cell-based; procedure, shortened: as §2
# L5178Y [14] = assay: Mutagenicity against mouse L5178Y cells at 100 ug/mL after 4 hrs by MOLY assay in presence of S9 fraction; format: toxicity, cell-based; settings: s9, 4 h; procedure, shortened: as §2
# L5178Y [15] = assay: Mutagenicity against mouse L5178Y cells at 100 ug/mL after 4 hrs by MOLY assay in absence of S9 fraction; format: toxicity, cell-based; procedure, shortened: as §2
# L5178Y [16] = assay: Mutagenicity against mouse L5178Y cells at 25 ug/mL after 4 hrs by MOLY assay in presence of S9 fraction; format: toxicity, cell-based; settings: s9, 4 h; procedure, shortened: as §2
# Salmonella typhimurium [17] = assay: Mutagenicity in Salmonella typhimurium TA98 assessed as increase in number of revertant colonies by Ames test in absence of S9 fraction; format: toxicity, organism-based; settings: salmonella enterica subsp. enterica serovar typhimurium; procedure, shortened: as §3
# [18] = as §1; settings: chlorocebus sabaeus, Vero cells
# [19] = Solubility of the compound in 0.9% saline solution after 48 hrs by shake flask method at pH 7.4; format: physicochemical
# Procedure, shortened: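 Shake-flask method in triplicate: ~20 mg of ground compound in 5 mL 0.9% saline pH 7.4, stirred at 25°C for 48 h. The sample was filtered through 0.45 µm PVDF and the filtrate quantified by HPLC at each compound's absorption maximum against a per-compound standard curve (R² > 0.99).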
# Plasma = assay: Plasma concentration in Balb/c mouse at 100 mg/kg, po at 24 hrs; format: ADME, organism-based; set-up: dose 100 mg/kg, route oral; settings: in vivo, BLD = below limit of detection
# Procedure, shortened: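 Single oral gavage dose of 100 mg/kg to female mice, three mice per time point. Blood was drawn at 5, 15, 30, 60 min and 2, 4, 6, 8 and 24 h and processed to plasma for analysis. Noncompartmental PK analysis.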
# L5178Y [20] = assay: Mutagenicity against mouse L5178Y cells at 10 ug/mL after 24 hrs by MOLY assay in absence of S9 fraction; format: toxicity, cell-based; procedure, shortened: as §2
# L5178Y [21] = assay: Mutagenicity against mouse L5178Y cells at 25 ug/mL after 24 hrs by MOLY assay in absence of S9 fraction; format: toxicity, cell-based; procedure, shortened: as §2
SMILES,Selectivity Index [1],MIC90 [2],CC50 (Vero),MIC90 [3],MIC90 [4],MIC90 [5],further results
CCNc1n[n+]([O-])c2cc(C)c(OC)cc2[n+]1[O-],>40,3.5 µg/mL,> 100 µg/mL,1.2 µg/mL,2.5 µg/mL,,
CN(CCc1ccccc1)c1n[n+]([O-])c2cc3c(cc2[n+]1[O-])CCC3,130,0.24 µg/mL,40 µg/mL,0.15 µg/mL,0.44 µg/mL,0.31 µg/mL,
[O-][n+]1nc(N2CCCC2)[n+]([O-])c2ccccc21,56,,17 µg/mL,0.62 µg/mL,,0.31 µg/mL,
CC(C)(C)Nc1n[n+]([O-])c2ccccc2[n+]1[O-],6.4,1.9 µg/mL,8 µg/mL,1.2 µg/mL,0.82 µg/mL,1.2 µg/mL,
CC1CCCCN1c1n[n+]([O-])c2cc3c(cc2[n+]1[O-])CCC3 (centres undefined),>40,0.66 µg/mL,> 50 µg/mL,0.62 µg/mL,0.47 µg/mL,1.2 µg/mL,
CCNc1n[n+]([O-])c2cc3c(cc2[n+]1[O-])CCC3,29,0.95 µg/mL,36 µg/mL,1.2 µg/mL,0.83 µg/mL,1.2 µg/mL,Activity (L5178Y [6]): Toxic; Activity (Salmonella typhimurium [7]): Dose-dependent effect; Activity (Salmonella typhimurium [8]): Dose-dependent effect; Activity (L5178Y [9]): Toxic; Activity (L5178Y [10]): Toxic; Activity (Salmonella typhimurium [11]): Dose-dependent effect; Activity (L5178Y [12]): Toxic; Activity (L5178Y [13]): Toxic; Activity (L5178Y [14]): Toxic; Activity (L5178Y [15]): Toxic; Activity (L5178Y [16]): Toxic; Activity (Salmonella typhimurium [17]): Dose-dependent effect
COCC(C)Nc1n[n+]([O-])c2cc(F)ccc2[n+]1[O-] (centres undefined),1.3,2 µg/mL,,,1.9 µg/mL,5 µg/mL,CC50 at 72 h [18]: 6.3 µg/mL
COCC(C)Nc1n[n+]([O-])c2cc(Cl)ccc2[n+]1[O-] (centres undefined),2.1,1.4 µg/mL,,,0.78 µg/mL,1.2 µg/mL,CC50 at 72 h [18]: 2.6 µg/mL
CCNc1n[n+]([O-])c2ccccc2[n+]1[O-],17,0.57 µg/mL,,1.2 µg/mL,0.37 µg/mL,1.2 µg/mL,solubility thermodynamic at 48 h [19]: 1350 µg/mL; Cp (Plasma): BLD
CN(C)c1n[n+]([O-])c2cc3c(cc2[n+]1[O-])CCC3,13,0.3 µg/mL,24 µg/mL,0.15 µg/mL,1.5 µg/mL,0.62 µg/mL,
[O-][n+]1nc(NC2CCC2)[n+]([O-])c2cc3c(cc21)CCC3,54,0.96 µg/mL,34 µg/mL,0.62 µg/mL,0.44 µg/mL,0.62 µg/mL,
CN(Cc1ccccc1)c1n[n+]([O-])c2cc3c(cc2[n+]1[O-])CCC3,53,0.15 µg/mL,17 µg/mL,0.07 µg/mL,0.41 µg/mL,0.31 µg/mL,
[O-][n+]1nc(N2CCCC2)[n+]([O-])c2cc3c(cc21)CCC3,80,0.46 µg/mL,25 µg/mL,0.31 µg/mL,0.99 µg/mL,0.31 µg/mL,Activity (L5178Y [20]): Non-toxic; Activity (L5178Y [6]): Non-toxic; Activity (L5178Y [21]): Non-toxic; Activity (Salmonella typhimurium [7]): Dose-dependent effect; Activity (Salmonella typhimurium [8]): Dose-dependent effect; Activity (L5178Y [9]): Non-toxic; Activity (L5178Y [10]): Non-toxic; Activity (Salmonella typhimurium [11]): Dose-dependent effect; Activity (L5178Y [12]): Non-toxic; Activity (L5178Y [13]): Non-toxic; solubility thermodynamic at 48 h [19]: 280 µg/mL; Cp (Plasma): BLD; Activity (L5178Y [14]): Non-toxic; Activity (L5178Y [15]): Non-toxic; Activity (L5178Y [16]): Non-toxic; Activity (Salmonella typhimurium [17]): Dose-dependent effect
[O-][n+]1nc(N2CCCCC2)[n+]([O-])c2cc3c(cc21)CCC3,13,0.4 µg/mL,21 µg/mL,0.31 µg/mL,0.49 µg/mL,0.62 µg/mL,
CC(C)(C)C1CCC(Nc2n[n+]([O-])c3ccccc3[n+]2[O-])CC1 (centres undefined),3.7,0.22 µg/mL,2.3 µg/mL,,< 0.12 µg/mL,0.62 µg/mL,
[O-][n+]1nc(N[C@@H]2C[C@H]3CC[C@@H]2C3)[n+]([O-])c2ccc(Cl)cc21,7.3,0.22 µg/mL,1.1 µg/mL,,0.23 µg/mL,0.15 µg/mL,
[O-][n+]1nc(NC2CCCC2)[n+]([O-])c2ccc(Br)cc21,110,0.35 µg/mL,18 µg/mL,,0.46 µg/mL,0.15 µg/mL,
[O-][n+]1nc(N[C@@H]2C[C@H]3CC[C@@H]2C3)[n+]([O-])c2cc3c(cc21)CCC3,>41,0.93 µg/mL,> 50 µg/mL,,0.36 µg/mL,1.2 µg/mL,
CCNc1n[n+]([O-])c2cccc(C)c2[n+]1[O-],36,0.51 µg/mL,22 µg/mL,0.31 µg/mL,0.48 µg/mL,0.62 µg/mL,
